Screening data: PubChem BioAssay, The Scripps Research Institute Molecular Screening Center
A selection: hits, their analogues and other compounds. The true share with any hit is near 2.3%.
bovine MsrA act = bovine methionine sulfoxide reductase A activation; actives 0.3% (n = 360,000); purified bovine MsrA, absorbance read-out; activation, % at 10.6 µM; AID 602163; in the data active = activation above about 7.5%
MsrA inhibitor = inhibits bovine methionine sulfoxide reductase A; purified bovine MsrA, absorbance read-out; inhibition, % at 15.5 µM; actives 0.75% (n = 360,000); AID 651718; in the data active = inhibition above about 4.5%
MC4R barr agon = activates human MC4R beta-arrestin recruitment | P32245 | U2OS MC4R beta-arrestin complementation, luminescence; percent of melanotan II response, DMSO zero | activation, % at 8.9 µM | actives 0.98% (n = 360,000) | AID 540308;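 active = activation above a per-plate cutoff, the mean activation of sample wells on that plate plus 3 SD, cut at about 8% in these data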
Target sequence (P32245 whole entry, looked up): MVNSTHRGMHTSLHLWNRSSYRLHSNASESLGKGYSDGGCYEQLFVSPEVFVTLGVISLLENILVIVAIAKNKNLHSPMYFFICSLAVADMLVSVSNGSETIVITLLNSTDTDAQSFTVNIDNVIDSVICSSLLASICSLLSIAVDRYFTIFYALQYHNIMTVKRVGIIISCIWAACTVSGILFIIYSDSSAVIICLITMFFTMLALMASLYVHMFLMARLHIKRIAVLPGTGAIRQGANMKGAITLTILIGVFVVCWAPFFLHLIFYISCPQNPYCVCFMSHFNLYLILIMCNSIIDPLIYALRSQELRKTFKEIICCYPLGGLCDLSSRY
MC4R antagonist = human MC4R antagonism in cAMP assay. actives 0.48% (n = 360,000). inhibition, % at 6.5 µM. P32245. MC4R-expressing cells, MTII-stimulated cAMP, LANCE TR-FRET;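 active = inhibition above its plate's cutoff, the mean of tested wells on that plate plus 3 SD, cut at about 29% in these data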
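material = U2OS cells stably expressing human melanocortin 4 receptor (MC4R) | also added = Melanotan II challenge | dosing = single nominal compound dose of 6.5 µM | detection = TR-FRET with Eu-cAMP and labeled anti-cAMP, 671 nm | replication = singlicate | timing = compound 30 min, challenge 1 h, detection 1 h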
U2OS cAMP counter = counter-screen for MC4R antagonists: nonselective cAMP signaling inhibitors. shares compounds with MC4R antagonist. parental U2OS, forskolin cAMP, LANCE TR-FRET. inhibition, % at 6.5 µM. actives 26% (n = 1,600);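 active = mean inhibition over triplicates above the low-control well mean plus 3 SD, set per campaign, cut at about 13% in these data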;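 note: signal is single emission at 671 nm which falls as cellular cAMP rises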
MC4R antag conf = human MC4R cAMP antagonism confirmation | shares compounds with MC4R antagonist | MC4R-expressing cells, MTII-stimulated cAMP, TR-FRET | inhibition, % at 6.5 µM | actives 27% (n = 1,600); in the data active = inhibition above about 29%
Numbers stand for hits; n = inactive; x = no result shown.

SMILES	bovine MsrA act	MsrA inhibitor	MC4R barr agon	MC4R antagonist	U2OS cAMP counter	MC4R antag conf
COC(=O)N/N=C/c1cn(Cc2ccc(F)cc2)c2ccccc12	n	n	n	n	x	x
Cc1cc(NC(=O)CC(C)C)c(=O)n(Cc2cccc(F)c2)c1	n	n	n	n	x	x
O=C(CNS(=O)(=O)c1ccc2ccccc2c1)OCc1nnc(-c2ccccc2)o1	n	n	n	35	17	35
CC(C)N1CCN(Cc2cccn2-c2ccccn2)CC1CCO (stereo not drawn)	n	n	n	n	x	x
O=C(COC(=O)c1ccccc1C(=O)c1ccc(Cl)c([N+](=O)[O-])c1)NC1CC1	n	n	n	29	21	n
COC(=O)c1sc(N)c(C(=O)OC)c1COC(=O)CNS(=O)(=O)c1ccc(C)c(C)c1	n	n	n	32	n	n
O=C(CNC(=O)c1ccc(Cl)cc1Cl)OCC(=O)N1CCCC1=O	n	n	n	35	19	30
COC(=O)CSc1ccc(C#N)c(SCC(=O)OC)c1	n	n	n	35.2	16.9	n
O=C(Nc1cccc([N+](=O)[O-])c1)Nc1cccc([N+](=O)[O-])c1	n	n	n	34.0	n	n
Cc1ccc(S(=O)(=O)NCC(=O)OCc2nnc(-c3ccccc3)o2)cc1C	n	n	n	29	20	41
CCCC(=O)Nc1cc(C)c(NC(=O)Cc2ccccc2)cn1	x	n	x	x	x	x
O=C(OCC(=O)c1ccc[nH]1)c1ccc([N+](=O)[O-])cc1	n	n	n	n	x	x
NS(=O)(=O)c1ccc(NS(=O)(=O)c2ccc3c(c2)OCCO3)cc1	n	n	n	29.7	n	n
COc1ccc(-c2cc(C(=O)NCc3ccc(Cl)cc3)no2)cc1OC	n	n	n	n	x	x
CC1CCCC(C)N1C(=O)COC(=O)CNC(=O)c1ccc(Cl)cc1Cl (stereo not drawn)	n	n	n	29	18	n
O=C(Nc1nc2ccccc2[nH]1)c1ccc(Cl)c(S(=O)(=O)N2CCCC2)c1	n	x	n	29.0	n	n
COCCn1c(=NC(=O)CSCC(=O)NC2CCCCC2)sc2cc(OC)ccc21	n	n	n	n	x	x
Cc1nc(C(=O)Nc2cccc(Cl)c2Cl)nn1-c1cc(OC(C)C)c(Cl)cc1Cl	n	n	n	n	x	x
CCc1ccc(-c2c(C)sc(NC(C)=O)c2C(N)=O)cc1	n	n	n	n	x	x
CCOC(=O)/C=C/C(=O)Nc1ccc(Oc2ccccc2)cc1	n	n	n	45.7	28.4	53.1
COc1ccccc1C(=O)Nc1ccc(Br)c2cccnc12	n	n	n	n	x	x
Cc1ccc(C(=O)C(OC(=O)CNC(=O)c2ccc(Cl)cc2)c2ccccc2)cc1 (stereo not drawn)	n	n	n	n	x	x
CC(C)C(=O)N1CCC2(CC1)Oc1ccc(Cl)cc1C(=O)C21CC(c2ccccc2)=NO1 (stereo not drawn)	n	n	n	28.8	n	n
CCc1cc2c(-c3ccccc3)cc(=O)oc2cc1OCC(C)=O	n	n	n	n	x	x
Brc1ccsc1-c1csc(-c2ccncc2)n1	n	n	n	33.8	n	n
SMILES	bovine MsrA act	MsrA inhibitor	MC4R barr agon	MC4R antagonist	U2OS cAMP counter	MC4R antag conf
Cc1cccc(NC(=O)CCN2C(=O)c3cccc([N+](=O)[O-])c3C2=O)c1	n	n	n	31	16	29
CCOC(=O)Cc1csc(NC(=O)CCN2C(=O)c3cccc([N+](=O)[O-])c3C2=O)n1	n	n	n	44	n	n
CN(C(=O)COC(=O)c1cnc(Cl)c(Cl)c1)C1CCCCC1	n	n	n	40	22	39
Cc1ccc(C(=O)O/N=C(\N)c2cccnc2)cc1[N+](=O)[O-]	n	n	n	n	x	x
CC1CN(c2cc(-c3ccccc3)c3ccccc3n2)CC(C)O1 (stereo not drawn)	n	n	n	n	x	x
CCOc1cccc(C2/C(=C(/O)c3ccc4c(c3)CC(C)O4)C(=O)C(=O)N2CCN2CCOCC2)c1 (stereo not drawn)	n	n	n	38	n	n
Nc1ccc2nc(SCC(=O)N3CCOCC3)sc2c1	n	n	n	n	x	x
CCOC(=O)Cn1nnnc1CN(Cc1cccs1)Cc1cc2cc(C)ccc2[nH]c1=O	n	n	n	30.9	n	n
